Screening results: PubChem BioAssay, several laboratories
The list is not random: actives were taken first. Their share in the collection is about 4%.
Insulin prom inh: TRM-6 insulin promoter activity inhibition. 0.9% of 130,000 active. inhibition, % at 2 µM. AID 1273. TRM-6 cells (human fetal islet line), insulin promoter-eGFP reporter, imaging; reporter expression induced with tamoxifen;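 active = inhibition above the mean plus 3 SD, with well images judged a real hit on visual review, cut at about 60% in these data, passing the limit was not always enough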
Measles CPE: protection of cells from measles virus; Measles virus-infected cells, CPE protection, absorbance; protection (pct of control), % at 4 µM; 1.5% of 140,000 active; AID 841; in the data active = protection mostly above about 24%, no sharp cut-off; inactive = mostly below about 26%
Yeast lifespan up: yeast lifespan extension | S. cerevisiae growth with nicotinamide, OD615; deaD strain in restrictive glucose medium | inhibition of the nicotinamide effect, % at 10 µM | 0.68% of 130,000 active | AID 775;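 active = inhibition above a set limit, placed 3 SD over the median of all compounds, cut at about 26% in these data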;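 note: 0% = nicotinamide-treated wells and 100% = cells grown without nicotinamide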
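Measured by: optical density (absorbance) at 615 nm; System: modified budding yeast, DeaD strain; Medium: restrictive CSMM-D dextrose medium; Timing: 4 h preincubation then 48 h treatment at 30 °C.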
BB579 growth dn: chemicals that inhibit yeast BB579 growth in restrictive medium (lifespan-shortening candidates) | S. cerevisiae BB579 growth, OD615, 48 h | inhibition, % at 10 µM | 0.51% of 140,000 active | AID 804;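 active = inhibition above a set limit, 3 SD over the mean compound inhibition, cut at about 44% in these data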
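Assay system: S. cerevisiae DeaD strain BB579 yeast. Medium: CSMM-D restrictive synthetic medium containing dextrose (glucose). Times: 4 h cell preincubation, 48 h compound exposure, 30 °C humidified. Signal: OD615 turbidity measurement. Benchmarks: positive control amphotericin B 10 µg/mL.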
Mdm2 ligase inh: blocks human Mdm2 ubiquitin ligase activity; Q00987; cell-based MDM2 ubiquitination luciferase reporter, 2 h; 0 = plate control, 100 = twice control, blank-subtracted; signal enhancement, % at 5 µM; 0.11% of 210,000 active; AID 1230;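 active = signal enhancement of 30% or more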;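 note: luminescence tracks abundance of the self-degrading MDM2-luciferase fusion protein; higher signal means inhibition of MDM2 E3 ligase activity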
Target sequence (Q00987 whole entry, looked up, the tested form may be a part): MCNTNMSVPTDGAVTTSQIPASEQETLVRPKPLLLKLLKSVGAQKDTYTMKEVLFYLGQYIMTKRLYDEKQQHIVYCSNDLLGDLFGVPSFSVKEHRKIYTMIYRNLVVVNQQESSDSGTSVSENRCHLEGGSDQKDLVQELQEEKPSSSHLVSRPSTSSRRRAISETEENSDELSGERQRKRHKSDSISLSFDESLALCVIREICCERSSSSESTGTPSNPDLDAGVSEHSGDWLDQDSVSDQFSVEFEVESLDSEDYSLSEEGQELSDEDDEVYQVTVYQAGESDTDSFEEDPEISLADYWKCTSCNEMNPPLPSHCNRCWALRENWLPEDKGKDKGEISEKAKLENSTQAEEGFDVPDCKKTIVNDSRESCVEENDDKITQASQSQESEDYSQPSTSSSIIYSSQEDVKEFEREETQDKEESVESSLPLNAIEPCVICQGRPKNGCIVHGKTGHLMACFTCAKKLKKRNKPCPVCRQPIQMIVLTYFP
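Buffer or medium: Cells held in DMEM | Assay system: Stable mammalian line carrying autodegrading MDM2–luciferase fusion reporter | Quantity: 2000 cells/well | Times: 4 h settle plus 2 h compound, 37 °C | Doses: One concentration, 5 µM, with 0.2% DMSO | Technique: Luminescence with SteadyLite reagent, 15 min at room temperature | Benchmarks: Plate controls and plate blanks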
RAM network inh: yeast RAM network inhibition | S. cerevisiae dse1pr::URA3 reporter, 5-FOA growth OD615, 2 d; analog-sensitive cbk1-as2 kinase mutant strain | inhibition, % at 50 µM | 1.8% of 190,000 active | AID 868;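 active = inhibition above a set limit, 3 SD over mean compound inhibition, cut at about 8.4% in these data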;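 note: 0% = DMSO-only wells with no growth and 100% = 10 µM 1-NA-PP1 full growth; inhibition rescues growth on 5-FOA so higher OD means more RAM inhibition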
RAM 5-FOA: restores 5-FOA growth of efflux-deficient yeast; shares compounds with RAM network inh; S. cerevisiae efflux-deficient reporter strain, 5-FOA growth OD615, 2 days; max inhibition, %; 1,200 tested, under 10 active; call rule not given here;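 note: plate controls were vehicle for no effect and reference inhibitor for full effect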
* = called active by the depositor; i = inactive; / = not tested or not shown.

SMILES	Insulin prom inh	Measles CPE	Yeast lifespan up	BB579 growth dn	Mdm2 ligase inh	RAM network inh	RAM 5-FOA
CC(=O)OCCNC(=O)Cn1cnc2c1c(=O)n(C)c(=O)n2C	/	28.5	1.8	-36.1	-1.2	4.3	/
NC(=O)COC(=O)c1ccccc1Nc1ccc(SC(F)F)cc1	3.1	7.0	-3.7	9.4	0.2	-0.6	/
CNC(=S)N1N=C(c2ccc(C)cc2)CC1c1ccc(Br)cc1 (stereo not drawn)	26.7	15.0	-5.6	-56.4	-21.7	21.4*	2.4
Cc1cc(C)c(S(=O)(=O)Nc2ccc3c(c2)CCC3)c(C)c1	-15.4	2.9	11.0	-19.8	-8.9	12.8*	2.9
COc1ccccc1OCCCCCc1c(C)n[nH]c1C	11.5	4.3	-10.2	-31.3	-15.2	1.1	/
CC(=O)c1ccc(S(=O)(=O)Nc2ccc(-c3cn4c(n3)SCC4)cc2)cc1	-20.0	/	/	/	14.1	2.7	/
C=CCn1cccc(/C=C/C(=O)c2ccc(C(C)(C)C)cc2)c1=S	60.0	1.7	4.9	-23.0	19.0	16.5*	7.9
CCCOC(=O)c1ccc(NC(=O)c2c(Cl)ccc(Cl)c2OC)cc1	-6.2	19.7	-2.5	-61.4	-3.3	12.2*	1.6
O=C(NCCn1cc(SCc2ccc(F)cc2)c2ccccc21)c1ccccc1F	-9.5	4.7	6.7	-31.8	/	13.3*	4.1
O=C(CNc1ccccc1OC(F)F)N1CCc2ccccc21	/	/	/	/	-6.2	3.6	/
CC(OC(=O)CNC(=O)C12CC3CC(CC(C3)C1)C2)C(=O)Nc1ccc(S(N)(=O)=O)cc1 (stereo not drawn)	31.6	/	/	/	-10.5	0.4	/
Cc1oc2ccc(OC(=O)c3cccs3)cc2c1C(=O)OC(C)C	-7.1	3.8	-3.2	-48.1	-4.3	14.4*	1.2
CN(C)c1ccnc2sc3c(NCC(O)CO)ncnc3c12 (stereo not drawn)	-6.2	14.8	2.2	-11.8	-11.2	0.1	/
O=C(c1ccc(OC2CCN(Cc3ccccn3)CC2)cc1)N1CCCCO1	/	/	/	/	9.4	0.9	/
Cc1ccc(COC(=O)c2nn(C)c(=O)c3ccccc23)cc1	-58.3	/	/	/	-19.1	2.8	/
Cn1c(=O)n(C)c2cc(/C=C3/SC(=O)N(CC(=O)N4CCOCC4)C3=O)ccc21	-79.3	7.8	-0.6	-14.1	1.5	2.0	/
CCOc1ccc(C(=O)CC(NCc2cccs2)C(=O)O)cc1 (stereo not drawn)	-100.0	/	/	/	-4.2	0.5	/
O=C(COC(=O)CCN1C(=O)/C(=C\C=C\c2ccccc2)SC1=S)Nc1ccc(Br)cc1	37.1	/	/	/	-12.7	15.6*	2.3
Cc1noc(NS(=O)(=O)c2ccc(N/C=C\C(=O)c3ccncc3)cc2)c1C	0.0	0.6	23.8	-29.3	-1.7	4.5	/
Cc1cccnc1NC(=O)CSc1nnc(Cc2ccccc2)o1	4.8	5.2	/	-41.2	3.9	3.0	/
COc1ccc(C(=O)/C=C/Nc2ccc(S(=O)(=O)Nc3ncccn3)cc2)cc1	/	31.1	2.4	-32.5	-9.7	11.6*	5.7
COCCNC(=O)c1c(N)n(-c2ccccc2)c2nc3ccccc3nc12	21.6	4.0	-3.2	-24.7	-15.5	15.1*	2.8
CCCCNC(=O)C(=O)NC(C)CCc1ccccc1 (stereo not drawn)	/	10.3	-10.5	-10.0	-27.5	-0.3	/
COc1ccccc1C1(CCNS(=O)(=O)c2ccc(C)cc2)CCOC(C(C)C)C1 (stereo not drawn)	/	10.7	2.5	-33.0	-16.0	13.2*	3.4
CCOC(=O)C1=C(N)OC2=C(C(=O)CC(C)(C)C2)C1c1ccc(C)s1 (stereo not drawn)	-63.6	/	/	/	-6.0	16.7*	2.2
SMILES	Insulin prom inh	Measles CPE	Yeast lifespan up	BB579 growth dn	Mdm2 ligase inh	RAM network inh	RAM 5-FOA
O=C(O)c1cccc(N/N=C/c2sc(N3CCOCC3)nc2-c2ccccc2)c1	47.4	12.5	-2.6	-1.4	-3.8	0.9	/
CCn1c2ccc(Cl)cc2c2nc3ccccc3nc21	27.0	13.2	-22.5	1.5	-6.2	5.5	/
Cc1ccc(S(=O)(=O)N(CCCO)CC(O)CON=C2c3ccccc3-c3ccccc32)cc1 (stereo not drawn)	/	1.9	-0.8	-25.3	-3.6	13.3*	3.3
CCN(CC)S(=O)(=O)c1ccc(N2CCOCC2)c(NC(=O)CCC2CCCCC2)c1	13.3	8.7	3.3	-29.7	-16.6	14.5*	2.2
C=C1C(=O)O[C@@H]2[C@H]1[C@@H](OC(=O)/C(C)=C/C)C/C(C)=C\C(=O)/C=C(\C)[C@@H]2O	/	/	/	/	21.1	/	/
COc1ccccc1N(CC(O)COc1c(C)cc(C)cc1C)S(=O)(=O)c1ccccc1 (stereo not drawn)	-43.8	1.6	6.9	-31.0	-1.9	11.8*	5.5
CC(=O)c1ccc(NC(=S)NC2CCCC(C)C2C)cc1 (stereo not drawn)	/	/	/	/	-4.3	20.4*	2.4
Cc1c(Cl)cccc1NC(=S)NN1CCOCC1	14.8	2.7	-6.3	-6.2	5.8	1.1	/
NC(=S)Nc1cccc2cccnc12	3.2	12.2	-24.4	-32.6	-3.6	1.1	/
Cn1nc(C(F)(F)F)c(/C=N/OC(=O)c2ccccc2)c1SCc1ccccc1Cl	12.1	6.2	6.3	-28.0	-20.4	12.1*	2.3
CCOC(=O)c1c(NC(=O)/C=C/C(=O)O)sc(C)c1-c1ccc(Cl)cc1	/	/	/	/	-4.7	4.4	/
O=[N+]([O-])c1ccc(N/N=C/c2sc(N3CCOCC3)nc2-c2ccccc2)c(S(=O)(=O)Nc2ccc(Cl)cc2)c1	-488.2	/	/	/	-23.4	12.4*	6.2
COCCCNC(=O)c1c(N)n(-c2ccccc2)c2nc3ccccc3nc12	/	/	/	/	-10.1	/	/
C=CCN1C(=O)C(Cc2cccc(C)c2)SC1=Nc1ccc(C(=O)O)cc1 (stereo not drawn)	26.7	0.8	-0.8	-54.0	-9.8	14.6*	1.3
CCN(CC)S(=O)(=O)c1cccc(C(=O)OCC(=O)c2ccc3c(c2)OCCO3)c1	-30.8	12.6	7.5	-49.4	-6.4	14.4*	4.6
Cc1ccc(SCC(=O)N2c3ccccc3Sc3ccccc32)cc1	36.7	10.6	-17.5	-31.4	-2.7	13.9*	1.8
O=C(CCC(=O)OCC(=O)c1ccc(Cl)cc1Cl)Nc1cccc2cccnc12	-38.5	4.5	-19.0	-54.0	10.4	4.1	/
Cc1ccc(Cn2nnc3c(=O)n(CC(=O)NCc4ccc5c(c4)OCO5)cnc32)cc1	-37.5	13.0	/	-21.6	/	3.2	/
Cc1ccc(N=Nc2c(=O)[nH]n3c(C)cc(C)nc23)cc1	-19.5	17.2	-11.6	6.9	-11.8	3.5	/
CS(=O)(=O)N1CCC(Oc2ccccc2C(=O)NCCCc2cccnc2)CC1	11.1	/	/	/	5.3	2.0	/
